Results on 15 compounds are retold here after ChEMBL document CHEMBL1154881, “Synthesis and antimicrobial activities of novel 1,5-diaryl pyrazoles” (2010).

In brackets after ≈: the same amount, converted by molar mass. Where only a bound is given, the exact number is not on record here.

Assay [1] concerns Staphylococcus aureus. As to the kind of experiment: Antibacterial activity against Staphylococcus aureus ATTC 25923 after 24 hrs by disk diffusion method. The class given is functional. In outline: (§1)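 Disc diffusion, each concentration tested in triplicate on nutrient agar seeded separately with fresh bacteria. Incubation 37 °C, 24 h. Solvent and growth controls included. Zones of inhibition recorded. The K. pneumoniae strain was recultured.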
In general terms: In agar diffusion tests the substance spreads into inoculated agar from a disc or well.

The subject of assay [2] is Escherichia coli. In words: Antibacterial activity against Escherichia coli ATTC 25922 after 24 hrs by disk diffusion method. The class given is functional. A digest of the protocol: as §1
Assay [3] has as its system Pseudomonas aeruginosa. As to the kind of experiment: Antibacterial activity against Pseudomonas aeruginosa ATTC 27853 after 24 hrs by disk diffusion method. Type of assay: functional. A digest of the protocol: as §1
Assay [4] relates to Klebsiella pneumoniae. In words: Antibacterial activity against Klebsiella pneumoniae after 24 hrs by disk diffusion method. Type of assay: functional. A digest of the protocol:
as §1

Assay [5] concerns Staphylococcus aureus. As to the kind of experiment: Antibacterial activity against Staphylococcus aureus ATTC 25923 after 24 hrs by broth dilution method. The class given is functional. The settings on record: ATTC 25923, 24 h. Background: Broth dilution looks for growth in wells or tubes with falling amounts of substance.
In assay [6] the test system is Escherichia coli. As to the kind of experiment: Antibacterial activity against Escherichia coli ATTC 25922 after 24 hrs by broth dilution method. The class given is functional. The settings on record: ATTC 25922, 24 h.
In assay [7] the test system is Trichophyton mentagrophytes. As to the kind of experiment: Antifungal activity against Trichophyton mentagrophytes after 3 to 4 days by serial plate dilution method. Type of assay: functional. A digest of the protocol:
(§2)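 Sabouraud's agar (peptone 1 g, D-glucose 4 g, agar 2 g per 100 ml water, pH 5.7) plates were lawned with spore suspension (a loopful in 3 ml normal saline) and dried 1 h at 37 °C. Wells were punched and filled with compound in DMSO at 10–50 mg/ml, with a DMSO control. Plates in triplicate, 37 °C for 3–4 days.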

The subject of assay [8] is Talaromyces marneffei. As to the kind of experiment: Antifungal activity against Penicillium marneffei after 3 to 4 days by serial plate dilution method. The class given is functional. In outline: as §2
The test system of assay [9] is Aspergillus flavus. As to the kind of experiment: Antifungal activity against Aspergillus flavus NCIM 524 after 3 to 4 days by serial plate dilution method. Type of assay: functional. In outline: as §2
In assay [10] the test system is Aspergillus fumigatus. As to the kind of experiment: Antifungal activity against Aspergillus fumigatus NCIM 902 after 3 to 4 days by serial plate dilution method. The class given is functional. A digest of the protocol:
as §2

Assay [11] deals with Trichophyton mentagrophytes. As to the kind of experiment: Antifungal activity against Trichophyton mentagrophytes at 10 to 50 ug/ml after 3 to 4 days. Type of assay: functional.
Assay [12] concerns Talaromyces marneffei. As to the kind of experiment: Antifungal activity against Penicillium marneffei at 10 to 50 ug/ml after 3 to 4 days. The class given is functional.
Assay [13] deals with Klebsiella pneumoniae. As to the kind of experiment: Antibacterial activity against Klebsiella pneumoniae after 24 hrs by […].

Take `Cc1nc(-c2cc(-c3ccc(Cl)cc3)n(-c3ccc(F)cc3)n2)sc1C(=O)NNC(=O)NC(=O)c1ccc(C(F)(F)F)cc1`: the “inhibition zone (IZ)” value in [1] is on record as 19 mm; in [2], 20 mm; in [3] it was under 10 mm; in assay [4], 19 mm; in [7], 17 mm; in assay [8] it was 22 mm. The “inhibition zone (IZ)” value is reported as under 10 mm in [9] and 25 mm in [10]. Further, the MIC came out at 12.5 mg/L (≈ 19.4 µM) in assay [5]; 12.5 mg/L (≈ 19.4 µM) in assay [6]; 12.5 mg/L (≈ 19.4 µM) in assay [11]; 12.5 mg/L (≈ 19.4 µM) in [12]; 50 mg/L (≈ 77.8 µM) in assay [13].
On to `Cc1nc(-c2cc(-c3ccc(Cl)cc3)n(-c3ccc(F)cc3)n2)sc1C(=O)NNC(=S)NC(=O)c1ccccc1`, for which the “inhibition zone (IZ)” value in [1], in [2], in assay [3], in assay [4], in assay [7] and in assay [8] was under 10 mm throughout. Moreover, the “inhibition zone (IZ)” value in assay [9] and in assay [10] was under 10 mm each time.
Turning to `C=CCNC(=O)NNC(=O)c1sc(-c2cc(-c3ccc(Cl)cc3)n(-c3ccc(F)cc3)n2)nc1C`, the “inhibition zone (IZ)” value in assay [1] is 21 mm; in assay [2], 22 mm; in [3] it was under 10 mm; in assay [4], 21 mm; in [7], 19 mm; in assay [8], 21 mm. In addition, the “inhibition zone (IZ)” value in [9] is 21 mm; in [10], 23 mm. Also, the MIC in assay [5], in [6], in [11] and in [12] was 12.5 mg/L (≈ 24.5 µM) throughout.
In the case of `CCCCCC(=O)N1CCN(C(=O)c2cc(-c3ccc(Cl)cc3)n(-c3ccc(F)cc3)n2)CC1`, the “inhibition zone (IZ)” value is 18 mm in [1]; 18 mm in [2]; under 10 mm in assay [3]; 21 mm in assay [4]; 20 mm in assay [7]; 19 mm in [8]. In addition, the “inhibition zone (IZ)” value is under 10 mm in assay [9] and 28 mm in assay [10]. For the same compound, the MIC in [5], in [6], in [11] and in assay [12] was 12.5 mg/L (≈ 25.9 µM) throughout.
`Fc1ccc(-n2nc(-c3nc(-c4ccc(Cl)cc4)cs3)cc2-c2ccc(Cl)cc2)cc1`: the “inhibition zone (IZ)” value is recorded as under 10 mm in [1]; 21 mm in assay [2]; 16 mm in assay [3]; 17 mm in assay [4]; 19 mm in [7]; under 10 mm in assay [8]. For the same compound, the “inhibition zone (IZ)” value in assay [9] and in assay [10] was under 10 mm in each case. This compound also yielded an MIC in [6] of 12.5 mg/L (≈ 26.8 µM).
As to `Cc1nc(-c2cc(-c3ccc(Cl)cc3)n(-c3ccc(F)cc3)n2)sc1C(=O)NN`, the “inhibition zone (IZ)” value in assay [1] is listed as 20 mm; in assay [2], 18 mm; in assay [3], 19 mm; in assay [4] it was 19 mm; in [7], 19 mm; in assay [8] it was 20 mm. Moreover, the figures for the “inhibition zone (IZ)” value in assay [9] and in [10] were under 10 mm and 19 mm, respectively. Also, the MIC in assay [5] came to 12.5 mg/L (≈ 29.2 µM); in assay [6], 12.5 mg/L (≈ 29.2 µM); in assay [11], 12.5 mg/L (≈ 29.2 µM); in assay [12], 12.5 mg/L (≈ 29.2 µM); in [13] it was 50 mg/L (≈ 117 µM).
On to `Cc1nc(-c2cc(-c3ccc(Cl)cc3)n(-c3ccc(F)cc3)n2)sc1-c1n[nH]c(=O)o1`, for which the “inhibition zone (IZ)” value in [1], in [2], in assay [3], in [4], in [7] and in assay [8] was under 10 mm throughout. In addition, the “inhibition zone (IZ)” value in assay [9] and in assay [10] was under 10 mm each time.
For the compound `C=CCNC(=O)N1CCN(C(=O)c2cc(-c3ccc(Cl)cc3)n(-c3ccc(F)cc3)n2)CC1`, the “inhibition zone (IZ)” value in assay [1] is 20 mm; in [2] it was 19 mm; in assay [3], 19 mm; in assay [4] it was 19 mm; in assay [7], 22 mm; in assay [8], 24 mm. In addition, the “inhibition zone (IZ)” value in [9] turned out to be 19 mm; in [10], 16 mm. The MIC was 12.5 mg/L (≈ 26.7 µM) in [5]; 12.5 mg/L (≈ 26.7 µM) in assay [6]; 12.5 mg/L (≈ 26.7 µM) in assay [11]; 12.5 mg/L (≈ 26.7 µM) in assay [12]; 50 mg/L (≈ 107 µM) in assay [13].
Turning to `Cc1nc(NC(=O)c2cc(-c3ccc(Cl)cc3)n(-c3ccc(F)cc3)n2)sc1C(=O)O`, the “inhibition zone (IZ)” value in [1], in assay [2], in assay [3], in assay [4], in assay [7] and in assay [8] was under 10 mm in each case. For the same compound, the “inhibition zone (IZ)” value in assay [9] and in [10] was under 10 mm throughout.
On to `O=C(c1cc(-c2ccc(Cl)cc2)n(-c2ccc(F)cc2)n1)N1CCN(C(=O)C2CC2)CC1`, for which the “inhibition zone (IZ)” value stood at 20 mm in [1]; 20 mm in [2]; 17 mm in assay [3]; 19 mm in assay [4]; 20 mm in assay [7]; 21 mm in assay [8]. Moreover, the “inhibition zone (IZ)” value in assay [9] stood at 24 mm; in assay [10] it was 22 mm. The MIC in assay [5], in [6], in [11], in assay [12] and in assay [13] was 12.5 mg/L (≈ 27.6 µM) in each case.
With `O=C(Nc1ccc(Cl)nc1)c1cc(-c2ccc(Cl)cc2)n(-c2ccc(F)cc2)n1`, the “inhibition zone (IZ)” value in assay [1], in [2], in [3], in assay [4], in assay [7] and in assay [8] was under 10 mm throughout. In addition, the “inhibition zone (IZ)” value in [9] and in assay [10] was under 10 mm in each case.
Regarding `CCOC(=O)c1sc(NC(=O)c2cc(-c3ccc(Cl)cc3)n(-c3ccc(F)cc3)n2)nc1C`, the “inhibition zone (IZ)” value in assay [1], in assay [2], in [3], in assay [4], in [7] and in assay [8] was under 10 mm each time. Further, the “inhibition zone (IZ)” value in assay [9] and in assay [10] was under 10 mm each time.
For `CCNC(=O)N1CCN(C(=O)c2cc(-c3ccc(Cl)cc3)n(-c3ccc(F)cc3)n2)CC1`, the “inhibition zone (IZ)” value in assay [1] is 18 mm; in assay [2], 19 mm; in assay [3], under 10 mm; in assay [4] it was 17 mm; in [7], 24 mm; in [8], 19 mm. Also, the “inhibition zone (IZ)” value in assay [9] was determined as 17 mm; in assay [10], 18 mm. The MIC in assay [5] is 12.5 mg/L (≈ 27.4 µM); in [6], 12.5 mg/L (≈ 27.4 µM); in assay [11], 12.5 mg/L (≈ 27.4 µM); in [12], 12.5 mg/L (≈ 27.4 µM); in assay [13], 50 mg/L (≈ 110 µM).
`N#Cc1ccc(NC(=O)N2CCN(C(=O)c3cc(-c4ccc(Cl)cc4)n(-c4ccc(F)cc4)n3)CC2)cc1`: the “inhibition zone (IZ)” value is 21 mm in [1]; 19 mm in [2]; under 10 mm in [3]; 19 mm in assay [4]; 21 mm in [7]; 23 mm in assay [8]. Besides, the “inhibition zone (IZ)” value in [9] is on record as under 10 mm; in assay [10] it was 24 mm. The MIC in assay [5], in assay [6], in [11] and in assay [12] was 12.5 mg/L (≈ 23.6 µM) throughout.
For `Cc1cc(C2CCCCC2)n(O)c(=O)c1.NCCO` [CICLOPIROX OLAMINE], the “inhibition zone (IZ)” value came to 27 mm in [7], 23 mm in assay [8], 27 mm in [9] and 26 mm in assay [10]. Moreover, the MIC in assay [11] came to 3.12 mg/L; in [12], 6.25 mg/L.

The term MIC denotes the lowest concentration found to suppress growth. A higher MIC goes with a less susceptible organism.
